The source made the active and inactive calls. No cut-off for these calls is given here.
Experiments:
[1] = Cytotoxicity against mouse J774A1 cells assessed as reduction in cell viability incubated for 48 hrs by MTT assay; type: cell-based, J774.A1
Summary of the method: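 J774A.1 macrophages, 0.2 × 10^6 per well, incubated overnight at 37 °C in 5% CO2, then exposed to compounds in DMSO for 48 h, with DMSO dilutions as controls. Viability read by MTT formazan at 600 nm. CC50 = 50% viability reduction versus medium-only cells, from probit regression; three independent experiments.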

[2] = test system: Leishmania donovani; test: Antileishmanial activity against late log phase promastigote stage of Leishmania donovani MHOM/IN/80/Dd8 harboring luciferase reporter gene incubated for 72 hrs by Steady-Glo luminescence assay; type: functional, organism-based; conditions: Leishmania donovani, MHOM/IN/80/Dd8, 72 h; read-out: IC50
Summary of the method: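 Luciferase-transfected promastigotes kept at 25 ± 1 °C in medium 199 + 10% heat-inactivated FCS + G418 (20 μg ml–1). Late-log cells (5 × 10^5 per well) grown 72 h with graded compound concentrations from DMSO, DMSO dilution controls. Aliquot mixed 1:1 with Steady-Glo, luminescence (RLU) read; % inhibition vs control. IC50 by Probit regression, three independent experiments.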

[3] = Selectivity index, ratio of CC50 for mouse J774.A1 cells to IC50 for amastigote form of Leishmania donovani MHOM/IN/80/Dd8; type: toxicity; conditions: read-out: Ratio CC50/IC50
Summary of the method: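 Macrophages infected at a 1:10 ratio with stationary promastigotes, then treated 72 h at 37 °C; luminescence read with Steady-Glo. IC50 values from probit analysis.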

[4] = test system: Leishmania donovani; test: (§1) Antileishmanial activity against Leishmania donovani amastigotes infected in golden hamster assessed as reduction in parasite burden in spleen at 50 mg/kg, ip initiated after 2 days of pre-treatment biopsy administered for 5 days and measured on day 7 by giemsa staining based assay relative to control; type: functional; conditions: for inhibition: time 7.0 day; for inhibition in vivo at 50 mg/kg: 168 h, time 7 day
Summary of the method: (§2)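 Male inbred golden hamsters, 40–45 g, infected with L. donovani. Animals with +1 infection on pre-treatment spleen biopsy randomized, five per group. Intraperitoneal dosing in a vehicle of 10% Tween-80/ethanol (70:30) in ddH2O, 10% final, began 2 days after biopsy and ran 5 consecutive days; vehicle-only controls. Giemsa-stained spleen biopsies taken on day 7 or 28; percentage inhibition computed from initial, treated and untreated-control amastigote counts.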

[5] = test system: Leishmania donovani; test: as §1, with “28” for “7”; type: functional; conditions: for inhibition: time 28.0 day; for inhibition in vivo at 50 mg/kg: 672 h, time 28 day; summary of the method: as §2
[6] = test system: Leishmania donovani; test: Antileishmanial activity against Leishmania donovani MHOM/IN/80/Dd8 promastigotes harboring luciferase reporter gene infected in mouse J774 cells assessed as inhibition of amastigote growth incubated for 72 hrs by Steady-Glo luminescence assay; type: functional, organism-based; conditions: Leishmania donovani, MHOM/IN/80/Dd8, J774, 72 h; read-out: IC50
Summary of the method: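 J774A.1 mouse macrophages (2 × 10^5 per well, RPMI-1640 + 10% FCS, 37 °C CO2) infected after 24 h with stationary-phase luciferase-transgenic promastigotes at 1:10 macrophage:parasite; compounds in complete medium for 72 h at 37 °C. Medium swapped for PBS, Steady-Glo added, luminescence read; % inhibition vs untreated control RLU. IC50 by Probit log dose/response regression, three independent experiments.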

COC(=O)c1c(NCCCCNc2ccnc3cc(Cl)ccc23)noc1-c1ccccc1[N+](=O)[O-]
CC50 at 48 h [1]: 77.7 µM
IC50 [2]: 1.95 µM
selectivity ratio [3]: 8.99
inhibition [4]: inactive
inhibition [5]: inactive
IC50 [6]: 8.63 µM

COC(=O)c1c(NCc2ccc(Cl)cc2)noc1-c1cc2c(cc1[N+](=O)[O-])OCO2
CC50 at 48 h [1]: 33 µM
IC50 [2]: 15.5 µM
selectivity ratio [3]: 7
inhibition in vivo at 50 mg/kg [4]: 13.5%
inhibition in vivo at 50 mg/kg [5]: 2.08%
IC50 [6]: 4.59 µM

COC(=O)c1c(NCc2ccc(OC)cc2OC)noc1-c1ccc(Cl)cc1Cl
CC50 at 48 h [1]: 32.1 µM
IC50 [2]: 8.34 µM
selectivity ratio [3]: 6
inhibition in vivo at 50 mg/kg [4]: 50.9%
inhibition in vivo at 50 mg/kg [5]: 38%
IC50 [6]: 5.48 µM

COC(=O)c1c(NCCNc2ccnc3cc(Cl)ccc23)noc1-c1ccc(Cl)cc1Cl
CC50 at 48 h [1]: 3.45 µM
IC50 [2]: 1.86 µM
selectivity ratio [3]: 4.05
inhibition in vivo at 50 mg/kg [4]: 19.3%
inhibition [5]: inactive
IC50 [6]: 0.85 µM

CCN(CC)CCNc1noc(-c2ccc([N+](=O)[O-])cc2)c1C(=O)OC
CC50 at 48 h [1]: 69.2 µM
IC50 [2]: 26 µM
selectivity ratio [3]: 8.49
IC50 [6]: 8.15 µM

COC(=O)c1c(NCCCCNc2ccnc3cc(Cl)ccc23)noc1-c1ccc([N+](=O)[O-])cc1
CC50 at 48 h [1]: 136 µM
IC50 [2]: 2.85 µM
selectivity ratio [3]: 73.8
IC50 [6]: 1.84 µM

COC(=O)c1c(NCc2ccc(OC)cc2)noc1-c1ccc(Cl)cc1Cl
CC50 at 48 h [1]: 34.6 µM
IC50 [2]: 3.09 µM
selectivity ratio [3]: 1.5
IC50 [6]: 23.9 µM

COc1cccc(CNC(=O)c2c([N+](=O)[O-])noc2-c2ccc(Cl)cc2)c1
CC50 at 48 h [1]: 68.5 µM
IC50 [2]: 2.79 µM
selectivity ratio [3]: 20
IC50 [6]: 3.43 µM

O=C(NCc1cccc(Cl)c1Cl)c1c([N+](=O)[O-])noc1-c1ccc(Cl)cc1
CC50 at 48 h [1]: 73.7 µM
IC50 [2]: 2.9 µM
selectivity ratio [3]: 3.76
IC50 [6]: 19.6 µM

COC(=O)c1c(NCCNc2ccnc3cc(Cl)ccc23)noc1-c1ccc([N+](=O)[O-])cc1
CC50 at 48 h [1]: 3.79 µM
IC50 [2]: 1.87 µM
selectivity ratio [3]: 4.16
inhibition [4]: inactive
inhibition [5]: inactive
IC50 [6]: 0.91 µM

O=C(Nc1ccccc1)c1c([N+](=O)[O-])noc1-c1ccc(Cl)cc1Cl
CC50 at 48 h [1]: 67.3 µM
IC50 [2]: 2.68 µM
selectivity ratio [3]: 11.3
IC50 [6]: 5.97 µM

COC(=O)c1c(NCc2ccccc2)noc1-c1ccc(Cl)cc1Cl
CC50 at 48 h [1]: 54.1 µM
IC50 [2]: 35.4 µM
selectivity ratio [3]: 32.8
IC50 [6]: 1.65 µM

COC(=O)c1c(NCCCNc2ccnc3cc(Cl)ccc23)noc1-c1ccc(Cl)cc1Cl
CC50 at 48 h [1]: 31.1 µM
IC50 [2]: 3.82 µM
selectivity ratio [3]: 9.67
inhibition in vivo at 50 mg/kg [4]: 62%
inhibition in vivo at 50 mg/kg [5]: 9.23%
IC50 [6]: 3.21 µM

O=C(NCc1ccc(F)cc1)c1c([N+](=O)[O-])noc1-c1ccc(Cl)cc1
CC50 at 48 h [1]: 91.9 µM
IC50 [2]: 1.16 µM
selectivity ratio [3]: 4.72
IC50 [6]: 19.4 µM

COC(=O)c1c(NCCCN2CCOCC2)noc1-c1cc2c(cc1[N+](=O)[O-])OCO2
CC50 at 48 h [1]: 65 µM
IC50 [2]: 27.8 µM
selectivity ratio [3]: 3.82
IC50 [6]: 17 µM

CC(C)CCNC(=O)c1c([N+](=O)[O-])noc1-c1ccc([N+](=O)[O-])cc1
CC50 at 48 h [1]: 67 µM
IC50 [2]: 3.01 µM
selectivity ratio [3]: 3.85
IC50 [6]: 17.4 µM

COC(=O)c1c(NCCNc2cc(C(F)(F)F)nc3c(C(F)(F)F)cccc23)noc1-c1ccc(Cl)cc1Cl
CC50 at 48 h [1]: 99 µM
IC50 [2]: 48.2 µM
selectivity ratio [3]: 4.86
IC50 [6]: 20.3 µM

COC(=O)c1c([N+](=O)[O-])noc1-c1ccccc1Cl
CC50 at 48 h [1]: 80 µM
IC50 [2]: 2.72 µM
selectivity ratio [3]: 4.82
IC50 [6]: 16.6 µM

O=C(NCc1cccc(Br)c1)c1c([N+](=O)[O-])noc1-c1ccc(Cl)cc1Cl
CC50 at 48 h [1]: 71.2 µM
IC50 [2]: 3.05 µM
selectivity ratio [3]: 9.19
IC50 [6]: 7.74 µM

COC(=O)c1c([N+](=O)[O-])noc1-c1cccc(-c2cnco2)c1
CC50 at 48 h [1]: 19.7 µM
IC50 [2]: 0.77 µM
selectivity ratio [3]: 3.6
IC50 [6]: 4.8 µM

COc1ccc(CNC(=O)c2c([N+](=O)[O-])noc2-c2ccc([N+](=O)[O-])cc2)cc1
CC50 at 48 h [1]: 69.6 µM
IC50 [2]: 3.52 µM
selectivity ratio [3]: 33.8
IC50 [6]: 2.06 µM

COc1ccc(CNC(=O)c2c([N+](=O)[O-])noc2-c2ccc(Cl)cc2Cl)cc1
CC50 at 48 h [1]: 80.5 µM
IC50 [2]: 3.42 µM
selectivity ratio [3]: 39.6
IC50 [6]: 2.03 µM

COC(=O)c1c(NCCNc2ccnc3cc(Cl)ccc23)noc1-c1ccccc1F
CC50 at 48 h [1]: 3.42 µM
IC50 [2]: 1.73 µM
selectivity ratio [3]: 2.32
IC50 [6]: 1.47 µM

COC(=O)c1c(NCCCCNc2ccnc3cc(Cl)ccc23)noc1-c1ccccc1F
CC50 at 48 h [1]: 70.9 µM
IC50 [2]: 10.6 µM
selectivity ratio [3]: 3.56
IC50 [6]: 19.9 µM

COC(=O)c1c([N+](=O)[O-])noc1-c1cccc(-c2ncoc2C)c1
CC50 at 48 h [1]: 18.4 µM
IC50 [2]: 0.86 µM
selectivity ratio [3]: 2.5
IC50 [6]: 7.1 µM

COC(=O)c1c(NCCNc2ccnc3cc(Cl)ccc23)noc1-c1ccccc1[N+](=O)[O-]
CC50 at 48 h [1]: 73.6 µM
IC50 [2]: 3.45 µM
selectivity ratio [3]: 3.94
IC50 [6]: 18.7 µM

O=C(NCc1ccc(F)cc1)c1c([N+](=O)[O-])noc1-c1ccc(Cl)cc1Cl
CC50 at 48 h [1]: 86.4 µM
IC50 [2]: 2.46 µM
selectivity ratio [3]: 1.7
IC50 [6]: 50.6 µM

COC(=O)c1c([N+](=O)[O-])noc1-c1ccccc1Br
CC50 at 48 h [1]: 34.8 µM
IC50 [2]: 0.34 µM
selectivity ratio [3]: 1.08
IC50 [6]: 32.2 µM

COC(=O)c1c(NCc2ccc(C(C)(C)C)cc2)noc1-c1ccc([N+](=O)[O-])cc1
CC50 at 48 h [1]: 81.4 µM
IC50 [2]: 49.7 µM
selectivity ratio [3]: 9.69
IC50 [6]: 8.16 µM

COC(=O)c1c(NCCNc2cc(C(F)(F)F)nc3c(C(F)(F)F)cccc23)noc1-c1ccc([N+](=O)[O-])cc1
CC50 at 48 h [1]: 73 µM
IC50 [2]: 10.1 µM
selectivity ratio [3]: 4.03
IC50 [6]: 18.1 µM

COC(=O)c1c(NCc2ccc(OC)c(OC)c2)noc1-c1ccc(Cl)cc1Cl
CC50 at 48 h [1]: 7.58 µM
IC50 [2]: 4.49 µM
selectivity ratio [3]: 3
IC50 [6]: 2.37 µM

COC(=O)c1c([N+](=O)[O-])noc1-c1cc(-c2ccccc2Cl)n(-c2ccccc2)n1
CC50 at 48 h [1]: 79.9 µM
IC50 [2]: 0.76 µM
selectivity ratio [3]: 3.76
IC50 [6]: 21.2 µM

COC(=O)c1c(NCCNc2ccnc3cc(Cl)ccc23)noc1-c1cc2c(cc1[N+](=O)[O-])OCO2
CC50 at 48 h [1]: 3.7 µM
IC50 [2]: 2.04 µM
selectivity ratio [3]: 2.48
IC50 [6]: 1.49 µM

COC(=O)c1c(NCc2ccc(Cl)cc2)noc1-c1ccc([N+](=O)[O-])cc1
CC50 at 48 h [1]: 78.3 µM
IC50 [2]: 3.79 µM
selectivity ratio [3]: 9.93
IC50 [6]: 7.88 µM

COC(=O)c1c([N+](=O)[O-])noc1-c1ccccc1F
IC50 [2]: 2.87 µM
selectivity ratio [3]: 2.19
inhibition in vivo at 50 mg/kg [4]: 36%
inhibition [5]: inactive
IC50 [6]: 16.1 µM

COC(=O)c1c(NCCCNc2ccnc3cc(Cl)ccc23)noc1-c1ccc([N+](=O)[O-])cc1
CC50 at 48 h [1]: 106 µM
IC50 [2]: 3.37 µM
selectivity ratio [3]: 33.9
IC50 [6]: 3.14 µM

COc1ccc(CNC(=O)c2c([N+](=O)[O-])noc2-c2ccc(Cl)cc2Cl)cc1OC
CC50 at 48 h [1]: 81.8 µM
IC50 [2]: 5.24 µM
selectivity ratio [3]: 41.9
IC50 [6]: 1.95 µM

COc1ccc(CNC(=O)c2c([N+](=O)[O-])noc2-c2ccc(Cl)cc2)cc1OC
CC50 at 48 h [1]: 106 µM
IC50 [2]: 3.05 µM
selectivity ratio [3]: 33
IC50 [6]: 3.22 µM

COC(=O)c1c(NCCCCNc2ccnc3cc(Cl)ccc23)noc1-c1ccc(Cl)cc1Cl
CC50 at 48 h [1]: 93.5 µM
IC50 [2]: 5.93 µM
selectivity ratio [3]: 3.39
IC50 [6]: 27.6 µM

COC(=O)c1c(NCCNc2cc(C(F)(F)F)nc3c(C(F)(F)F)cccc23)noc1-c1ccccc1F
CC50 at 48 h [1]: 80.4 µM
IC50 [2]: 43.2 µM
selectivity ratio [3]: 4.52
IC50 [6]: 17.8 µM

COC(=O)c1c(NCCCNc2ccnc3cc(Cl)ccc23)noc1-c1cc2c(cc1[N+](=O)[O-])OCO2
CC50 at 48 h [1]: 73.6 µM
IC50 [2]: 7.75 µM
selectivity ratio [3]: 4.55
IC50 [6]: 16.1 µM

From ChEMBL document CHEMBL4699419, “Antileishmanial assessment of isoxazole derivatives against L. donovani” (RSC Med Chem, 2020)
